# Assay results taken from ChEMBL document CHEMBL5674880 (PLoS One, 2018).
# Tests used:
# Format in all cases: functional, cell-based
# [1] = system: HCT-8; experiment: Antiproliferative activity against human HCT-8 cells after 10 days; settings: HCT-8, 240 h
# Procedure, shortened: (§1)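 10-day 2D proliferation screen of a broad cancer cell panel (about 240 lines, Eurofins Oncopanel). All lines were mycoplasma negative and STR verified. Compounds were dosed up to a top concentration of 10 μM or 25 μM, depending on the inhibitor. Anti-proliferative IC50 values are the average of three biological replicates.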
# [2] = system: AU565; experiment: Antiproliferative activity against human AU565 cells after 10 days; settings: AU565, 240 h
# Procedure, shortened: (§2)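 Tested as part of a 240-line cancer cell panel (Eurofins Oncopanel); all lines were mycoplasma-negative and STR-verified. Cells were exposed to a compound concentration series in 2D culture for 10 days. The highest concentration was 10 μM or 25 μM, depending on the inhibitor. Antiproliferative IC50 was derived from the mean of three biological replicates.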
# [3] = Antiproliferative activity against human CEM/C1 cells after 10 days; settings: CEM/C1, 240 h; procedure, shortened: as §2
# [4] = system: RL95-2; experiment: Antiproliferative activity against human RL95-2 cells after 10 days; settings: RL95-2, 240 h
# [5] = system: NCI-H508; experiment: Antiproliferative activity against human NCI-H508 cells after 10 days; settings: NCI-H508, 240 h
# Procedure, shortened: (§3)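 Broad cancer cell line panel (Eurofins Oncopanel, about 240 lines; mycoplasma negative, STR verified) grown in 2D culture and exposed to compound in a 10-day proliferation assay. The top concentration was 10 μM for the SMYD2 inhibitor series and 25 μM for the SMYD3 inhibitor. The proliferative IC50 is taken from concentration-response data, each value the mean of three biological replicates.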
# [6] = system: SiHa; experiment: Antiproliferative activity against human SiHa cells after 10 days; settings: 240 h
# [7] = system: MOLT-16; experiment: Antiproliferative activity against human MOLT-16 cells after 10 days; settings: MOLT-16, 240 h; procedure, shortened: as §3
# [8] = system: Hs 766; experiment: Antiproliferative activity against human Hs766T cells after 10 days; settings: Hs 766, 240 h; procedure, shortened: as §1
# [9] = system: SW1463; experiment: Antiproliferative activity against human SW1463 cells after 10 days; settings: SW1463, 240 h
# [10] = system: NCI-H596; experiment: Antiproliferative activity against human NCI-H596 cells after 10 days; settings: NCI-H596, 240 h; procedure, shortened: as §3
# [11] = system: DLD-1; experiment: Antiproliferative activity against human DLD-1 cells after 10 days; settings: DLD-1, 240 h; procedure, shortened: as §1
# [12] = system: SHP77; experiment: Antiproliferative activity against human SHP77 cells after 10 days; settings: SHP77, 240 h
# [13] = system: MES-SA; experiment: Antiproliferative activity against human MES-SA cells after 10 days; settings: 240 h; procedure, shortened: as §3
# [14] = system: Calu-1; experiment: Antiproliferative activity against human Calu-1 cells after 10 days; settings: Calu-1, 240 h; procedure, shortened: as §1
# [15] = system: HuP-T4; experiment: Antiproliferative activity against human HuP-T4 cells after 10 days; settings: HuP-T4, 240 h; procedure, shortened: as §3
# [16] = system: SK-N-FI; experiment: Antiproliferative activity against human SK-N-FI cells after 10 days; settings: 240 h
# [17] = system: DMS-114; experiment: Antiproliferative activity against human DMS-114 cells after 10 days; settings: DMS-114, 240 h; procedure, shortened: as §1
# [18] = system: DOHH-2; experiment: Antiproliferative activity against human DOHH-2 cells after 10 days; settings: DOHH-2, 240 h; procedure, shortened: as §1
# [19] = system: BPH-1; experiment: Antiproliferative activity against human BPH-1 cells after 10 days; settings: BPH-1, 240 h; procedure, shortened: as §2
# [20] = system: UMUC3; experiment: Antiproliferative activity against human UM-UC-3 cells after 10 days; settings: UMUC3, 240 h
# [21] = system: SCC-25; experiment: Antiproliferative activity against human SCC-25 cells after 10 days; settings: SCC-25, 240 h
# [22] = system: TCC-SUP; experiment: Antiproliferative activity against human TCC-SUP cells after 10 days; settings: 240 h
# [23] = system: L-428; experiment: Antiproliferative activity against human L-428 cells after 10 days; settings: L-428, 240 h; procedure, shortened: as §3
# [24] = Antiproliferative activity against human HLF cells after 10 days; settings: 240 h; procedure, shortened: as §1
# [25] = system: SW948; experiment: Antiproliferative activity against human SW948 cells after 10 days; settings: SW948, 240 h
# [26] = system: RKO; experiment: Antiproliferative activity against human RKO cells after 10 days; settings: 240 h; procedure, shortened: as §3
# [27] = system: SW48; experiment: Antiproliferative activity against human SW48 cells after 10 days; settings: SW48, 240 h
# [28] = system: BFTC-905; experiment: Antiproliferative activity against human BFTC-905 cells after 10 days; settings: BFTC-905, 240 h; procedure, shortened: as §2
# [29] = system: SW684; experiment: Antiproliferative activity against human SW684 cells after 10 days; settings: SW684, 240 h
# [30] = system: ASPC1; experiment: Antiproliferative activity against human ASPC1 cells after 10 days; settings: ASPC1, 240 h; procedure, shortened: as §2
# [31] = system: SK-MES-1; experiment: Antiproliferative activity against human SK-MES-1 cells after 10 days; settings: SK-MES-1, 240 h
# [32] = system: SNU-5; experiment: Antiproliferative activity against human SNU-5 cells after 10 days; settings: SNU-5, 240 h
# [33] = system: SK-BR-3; experiment: Antiproliferative activity against human SK-BR-3 cells after 10 days; settings: SK-BR-3, 240 h
# [34] = system: SW-620; experiment: Antiproliferative activity against human SW620 cells after 10 days; settings: SW-620, 240 h
# [35] = Antiproliferative activity against human HUH-6-clone5 cells after 10 days; settings: HUH-6-clone5, 240 h; procedure, shortened: as §1
# [36] = system: Daoy; experiment: Antiproliferative activity against human Daoy cells after 10 days; settings: 240 h; procedure, shortened: as §1
# [37] = system: RPMI-7951; experiment: Antiproliferative activity against human RPMI-7951 cells after 10 days; settings: RPMI-7951, 240 h
# [38] = system: BT-474; experiment: Antiproliferative activity against human BT-474 cells after 10 days; settings: BT-474, 240 h; procedure, shortened: as §2
# [39] = system: DB; experiment: Antiproliferative activity against human DB cells after 10 days; settings: 240 h; procedure, shortened: as §1
# [40] = system: HT; experiment: Antiproliferative activity against human HT cells after 10 days; settings: 240 h; procedure, shortened: as §1
# [41] = Antiproliferative activity against human OE21 cells after 10 days; settings: OE21, 240 h; procedure, shortened: as §3
# [42] = system: C-33-A; experiment: Antiproliferative activity against human C-33-A cells after 10 days; settings: 240 h; procedure, shortened: as §2
# [43] = system: SJRH30; experiment: Antiproliferative activity against human SJRH30 cells after 10 days; settings: SJRH30, 240 h
# [44] = system: J-RT3-T3-5; experiment: Antiproliferative activity against human J-RT3-T3-5 cells after 10 days; settings: J-RT3-T3-5, 240 h; procedure, shortened: as §3
# [45] = system: Raji; experiment: Antiproliferative activity against human Raji cells after 10 days; settings: 240 h
# [46] = system: MeWo; experiment: Antiproliferative activity against human MeWo cells after 10 days; settings: 240 h; procedure, shortened: as §3
# [47] = system: SCC-9; experiment: Antiproliferative activity against human SCC-9 cells after 10 days; settings: SCC-9, 240 h
# [48] = system: NCI-H446; experiment: Antiproliferative activity against human NCI-H446 cells after 10 days; settings: NCI-H446, 240 h; procedure, shortened: as §3
# [49] = system: HMCB cell line; experiment: Antiproliferative activity against human HMCB cells after 10 days; settings: 240 h; procedure, shortened: as §1
# [50] = system: D283 Med; experiment: Antiproliferative activity against human D283 Med cells after 10 days; settings: 240 h; procedure, shortened: as §1
# [51] = system: RPMI-6666; experiment: Antiproliferative activity against human RPMI-6666 cells after 10 days; settings: RPMI-6666, 240 h
# [52] = system: YAPC; experiment: Antiproliferative activity against human YAPC cells after 10 days; settings: 240 h
structure (smiles),measurement,setting,value
Cc1cn(CCN2CCN(c3ccccc3-c3cc(C#N)cc(C(=O)NCCCN4CCCC4)c3)CC2)c2ccccc12,IC50,[1],2.52 µM
same,IC50,[2],1.25 µM
same,IC50,[3],1.27 µM
same,IC50,[4],1.29 µM
same,IC50,[5],3.09 µM
same,IC50,[6],3.26 µM
same,IC50,[7],1.11 µM
same,IC50,[8],2.75 µM
same,IC50,[9],3.06 µM
same,IC50,[10],2.95 µM
same,IC50,[11],3.4 µM
same,IC50,[12],1.65 µM
same,IC50,[13],2.3 µM
same,IC50,[14],2.85 µM
same,IC50,[15],3.48 µM
same,IC50,[16],6.03 µM
same,IC50,[17],2.33 µM
same,IC50,[18],0.263 µM
same,IC50,[19],3.49 µM
same,IC50,[20],2.91 µM
same,IC50,[21],2.52 µM
same,IC50,[22],2.26 µM
same,IC50,[23],1.49 µM
same,IC50,[24],2.44 µM
same,IC50,[25],3.91 µM
same,IC50,[26],1.04 µM
same,IC50,[27],1.35 µM
same,IC50,[28],2.5 µM
same,IC50,[29],5.75 µM
same,IC50,[30],3.01 µM
same,IC50,[31],1.18 µM
same,IC50,[32],3.32 µM
same,IC50,[33],1.17 µM
same,IC50,[34],3.08 µM
same,IC50,[35],1.34 µM
same,IC50,[36],3.67 µM
same,IC50,[37],2.05 µM
same,IC50,[38],2.94 µM
same,IC50,[39],1.17 µM
same,IC50,[40],1.93 µM
same,IC50,[41],1.06 µM
same,IC50,[42],3.23 µM
same,IC50,[43],1.23 µM
same,IC50,[44],1.18 µM
same,IC50,[45],1.59 µM
same,IC50,[46],1.98 µM
same,IC50,[47],1.18 µM
same,IC50,[48],3.16 µM
same,IC50,[49],2.86 µM
same,IC50,[50],2.51 µM
same,IC50,[51],2.91 µM
same,IC50,[52],2.87 µM
O=C(NC1CN(Cc2cnn(Cc3ccccc3)c2)C1)c1cn(C2CC2)nn1,IC50,[1],> 10 µM
same,IC50,[2],> 10 µM
same,IC50,[3],> 10 µM
same,IC50,[4],> 10 µM
same,IC50,[5],> 10 µM
same,IC50,[6],> 10 µM
same,IC50,[7],> 10 µM
same,IC50,[8],> 10 µM
same,IC50,[9],> 10 µM
same,IC50,[10],> 10 µM
same,IC50,[11],> 10 µM
same,IC50,[12],> 10 µM
same,IC50,[13],> 10 µM
same,IC50,[14],> 10 µM
same,IC50,[15],> 10 µM
same,IC50,[16],> 10 µM
same,IC50,[17],> 10 µM
same,IC50,[18],> 10 µM
same,IC50,[19],> 10 µM
same,IC50,[20],> 10 µM
same,IC50,[21],> 10 µM
same,IC50,[22],> 10 µM
same,IC50,[23],2.61 µM
same,IC50,[24],> 10 µM
same,IC50,[25],> 10 µM
same,IC50,[26],> 10 µM
same,IC50,[27],> 10 µM
same,IC50,[28],> 10 µM
same,IC50,[29],> 10 µM
same,IC50,[30],> 10 µM
same,IC50,[31],> 10 µM
same,IC50,[32],> 10 µM
same,IC50,[33],> 10 µM
same,IC50,[34],> 10 µM
same,IC50,[35],> 10 µM
same,IC50,[36],> 10 µM
same,IC50,[37],> 10 µM
same,IC50,[38],> 10 µM
same,IC50,[39],0.663 µM
same,IC50,[40],> 10 µM
same,IC50,[41],3.4 µM
same,IC50,[42],> 10 µM
same,IC50,[43],> 10 µM
same,IC50,[44],0.003 µM
same,IC50,[45],> 10 µM
same,IC50,[46],> 10 µM
same,IC50,[47],> 10 µM
same,IC50,[48],> 10 µM
same,IC50,[49],> 10 µM
same,IC50,[50],> 10 µM
same,IC50,[51],> 10 µM
same,IC50,[52],> 10 µM
